Screening results as filed in PubChem BioAssay.
Sampled rows, rich in hits. Any-hit rate of the full collection: about 1.8%.
Furin inh: human furin inhibition; P09958; purified furin, fluorogenic substrate cleavage; inhibition, % at 20 µM or 30 µM; 220,000 tested, 0.061% active; in the data active means inhibition above about 25%
Target sequence (P09958 108-714 limits assumed): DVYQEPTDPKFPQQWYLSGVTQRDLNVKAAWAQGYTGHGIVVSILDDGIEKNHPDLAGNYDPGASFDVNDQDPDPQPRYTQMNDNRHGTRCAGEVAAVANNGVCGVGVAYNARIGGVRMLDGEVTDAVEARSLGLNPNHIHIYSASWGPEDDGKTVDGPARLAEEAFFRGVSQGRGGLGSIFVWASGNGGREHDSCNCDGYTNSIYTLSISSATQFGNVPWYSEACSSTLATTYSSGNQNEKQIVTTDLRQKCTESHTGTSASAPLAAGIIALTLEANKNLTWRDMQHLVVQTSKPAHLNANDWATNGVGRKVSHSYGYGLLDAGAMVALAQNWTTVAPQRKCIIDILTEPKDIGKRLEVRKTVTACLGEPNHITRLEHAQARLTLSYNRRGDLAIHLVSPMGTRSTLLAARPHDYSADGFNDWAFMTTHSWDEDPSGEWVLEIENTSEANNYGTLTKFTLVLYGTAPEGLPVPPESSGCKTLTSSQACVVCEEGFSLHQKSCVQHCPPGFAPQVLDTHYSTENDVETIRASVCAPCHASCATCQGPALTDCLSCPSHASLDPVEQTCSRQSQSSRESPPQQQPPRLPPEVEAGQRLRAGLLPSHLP
TNF necrop inh: TNF-alpha cell death inhibition in Jurkat FADD-/- cells. 220,000 tested, 0.068% active. Jurkat FADD-/- TNF necroptosis rescue, ATP luminescence, 24 h; 0 = TNF only, 100 = no-TNF cells. activation (protection from cell death), % at 10 µM;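 active means activation, meaning protection from cell death, of at least 50% relative to plate controls; inactive means activation below 50%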;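 further: necroptosis triggered by 40 ng/mL TNF-alpha added together with compound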
Autophagy HCS: alters autophagy in cells | MEF GFP-LC3 puncta imaging; test concentration mostly 10 µM | calls only at 10 µM (by protocol) | 190,000 tested, 0.98% active | AID 463193;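 active means percentage of spot-positive cells more than 3 SD above its plate mean, without a fluorescence outlier flag or 80% toxicity; inconclusive means no clear call, values can overlap the other calls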;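 further: spot-positive cell cutoff set from DMSO-treated cells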
zVAD death inh: L929 zVAD cell death inhibition; AID 1377; viability rescue, % at 10 µM; 220,000 tested, 0.38% active; L929 zVAD necroptosis rescue, ATP luminescence, 24 h; with zVAD 60 µM;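 active means activation, scaled between plate controls, above about 75%, limit read from the data; inactive means activation under that limit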;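 further: 0% = zVAD with DMSO and 100% = DMSO alone without zVAD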
HSV replic up: HSV replication enhancement. 220,000 tested, 0.005% active. HSV replication augmentation in cells, fold increase. AID 1956. maximum fold increase; in the data active means maximum fold increase above about 1.5; inconclusive means no clear call, values can overlap the other calls; tested in PC3 cells
Dynein cargo inh: dynein cargo transport inhibition | 3617.4 mouse cells, GR-EGFP nuclear translocation imaging; test concentration mostly 20 µM; stimulated with dexamethasone, 1 µM; active compounds read low | z-score, hits read low | 220,000 tested, 0.47% active;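 active means plate z-score of nuclear minus cytoplasmic receptor signal below a set negative limit, without overly bright fluorescence or cell loss, cut at about -3.5 in these data, passing the limit was not always enough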;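 further: z-score of nuclear minus cytoplasmic ring GR-EGFP intensity difference per well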
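Buffer or medium: tetracycline-free induction medium containing charcoal-stripped FBS / Reagent: dexamethasone agonist, 1.0 µM final, for 30 min / Technique: automated 10x imaging of fixed Hoechst-stained cells / Times: induction 48 h, compound 1 h, agonist 30 min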
Dynein confirm: dynein cargo transport inhibition, confirmation | shares compounds with Dynein cargo inh | 3617.4 GR-EGFP nuclear translocation imaging, dexamethasone-induced | calls only at 20 µM | 1,000 tested, 69% active;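 active means inhibition of receptor movement into the nucleus at or above a set limit in both runs, with normal cell brightness and cell count; inconclusive means limit reached in only one run, brightness and count normal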;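 further: dexamethasone at 1 µM final in well for 30 min; nuclear minus cytoplasmic GR-EGFP mean intensity difference in channel 2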
* marks the source's active call; other numbers are inactive results; i = inactive; ? = inconclusive; · = no result shown; + = active, no number.

SMILES	Furin inh	TNF necrop inh	Autophagy HCS	zVAD death inh	HSV replic up	Dynein cargo inh	Dynein confirm
COc1ccc(C2CC(c3ccc4ccccc4c3)=NN2C(=O)CN2CCC(C(N)=O)CC2)cc1 (stereo not given)	-26	-1	i	-1	i	-0.38	·
COc1ccc(S(=O)(=O)N2CCC(O)(c3cccnc3)CC2)cc1OC	-17	1	i	3	i	-0.86	·
CCCNS(=O)(=O)c1ccc(OCC(=O)Nc2ccc3c(c2)OCO3)cc1	-21	0	i	0	i	-0.085	·
CS(=O)(=O)c1nc(-c2ccc(F)cc2)cc(C(F)(F)F)n1	-16	-13	i	2	i	-3.9	i
Cc1nc([N+](=O)[O-])c(Br)n1CC(=O)c1ccccc1	-27	-8	i	1	i	-5.3*	+
CCCN1C(=O)/C(=C/c2c(NCCCOC(C)C)nc3c(C)cccn3c2=O)SC1=S	-17	-3	+	0	?	-4.6	?
COc1ccc2nc(N3CCCC3)c(C#N)cc2c1	-19	-7	i	0	i	-4.2*	i
CCOC(=O)c1cc2sccc2n1CC(=O)C(C)(C)C	-29	-1	i	2	i	-0.26	·
COc1ccc(CS(=O)(=O)/C(Cl)=C(/Cl)C(=O)Nc2ccc(OC)nc2)cc1	-6	-2	i	1	i	-4.6	+
O=[N+]([O-])c1ccc(/C=N/NC(=S)Nc2ccccc2)o1	-12	-2	i	1	i	-1.7	·
COc1cc(C2Oc3ccccc3C=C2[N+](=O)[O-])cc(OC)c1OC (stereo not given)	-13	15	·	2	i	-5.6*	+
Cc1cc(NC(=O)c2noc3c2CCCCC3)no1	-20	0	i	1	i	-0.64	·
CCCNC(=O)Cn1sc2nc(C)cc(C)c2c1=O	-20	-4	·	0	i	-4.8*	i
Cc1cccc(NC(=S)NCCc2ccc3c(c2)OCCO3)c1C	-25	-2	i	-1	i	-0.39	·
Cc1nc2nc[nH]n2c(=O)c1CCOC(=O)c1c(F)cccc1F	-12	0	i	9	i	-0.093	·
O=C1COc2ccc(C(=O)CCl)cc2N1	-22	-30	·	-1	i	-4*	+
O=C(CN1CCN(S(=O)(=O)c2ccccc2[N+](=O)[O-])CC1)NC(=O)NCc1ccco1	-19	0	i	0	i	-3.6*	i
CCOC(=O)CC1C(=O)NCCN1c1nc2ccc(C)cn2c(=O)c1/C=C1\SC(=S)N(CC(C)C)C1=O (stereo not given)	-10	-5	·	0	·	-4.2	i
c1ccc(C(c2ccccc2)c2noc(CN3CCN(CC4CC4)CC3)n2)cc1	-33	2	i	-3	i	-0.36	·
Cc1ccc(NCC(=O)Nc2cccc(S(=O)(=O)N(C)C)c2)c(Cl)c1	1	5	i	1	i	-0.92	·
COc1ccc(CSc2nc3ccccc3c(=O)n2CCCN2CCOCC2)cc1F	-16	3	i	-1	i	0.82	·
Cc1cc(C)c2c(=O)n(CC(=O)N3CCC(N4CCCCC4)CC3)sc2n1	-25	-4	i	0	i	-4.2*	i
CC(=O)NCc1ccc(C(=O)CCl)s1	-28	-11	i	3	i	-5*	+
CC(C)N(Cc1nc(-c2ccccc2)no1)C(=O)C(Cl)(Cl)Cl	-26	1	i	3	i	-0.98	·
O=C(CCl)Nc1ccc(N2CCCCCC2)cc1	-13	-13	i	-1	i	-6*	+
O=C(c1ccco1)N(c1ccccn1)c1ccccn1	-30	0	i	0	i	-0.78	·
O=[N+]([O-])c1ccc(C2=NN(CCO)C(=Nc3ccc(OC(F)(F)F)cc3)SC2)cc1	-5	1	·	0	i	-0.42	·
COc1ccc(-c2nnn(CC(=O)N(CCCN3CCOCC3)C(C(=O)NC3CCCC3)c3ccco3)n2)cc1 (stereo not given)	-20	1	i	0	i	0.047	·
CCOC(=O)CS(=O)(=O)c1nc(-c2ccc(F)cc2)cc(C(F)(F)F)n1	-16	-8	i	2	i	-4.8	+
CC(C)Oc1ccccc1C1CC(=O)Nc2cc3c(cc21)OCCO3 (stereo not given)	-18	-10	i	0	i	-0.28	·
